{
  "source": "ChEMBL document CHEMBL1240389",
  "about": "“In vitro and in vivo activities of the novel anticytomegalovirus compound AIC246” (Antimicrob Agents Chemother, 2010)",
  "key": {"Human betaherpesvirus 5 [1]": {"test_system": "Human betaherpesvirus 5", "experiment": "Antiviral activity against human cytomegalovirus isolate 472 infected in NHDF assessed as inhibition of virus-induced cytopathic effect after 6 to 7 days by giemsa staining", "type": "functional, organism-based", "conditions": "Human betaherpesvirus 5, isolate 472, NHDF", "in_short": "(§1)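 NHDF cells (1 × 10⁴/well) mixed with cell-free virus (MOI 0.03) or with infected-cell suspension (MOI 0.001 to 0.002). Compound was added from DMSO stocks in 2-fold serial dilutions, final 250 to 0.00005 μM, in duplicates. Plates were incubated 6 to 7 days at 37°C or until 100% CPE in virus control, then fixed and stained with Giemsa/formalin and scored microscopically. EC₅₀ is 50% CPE inhibition versus untreated infected control.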"}, "Human betaherpesvirus 5 [2]": {"test_system": "Human betaherpesvirus 5", "experiment": "Antiviral activity against ganciclovir-resistant human cytomegalovirus isolate E17251S infected in NHDF assessed as inhibition of virus-induced cytopathic effect after 6 to 7 days by giemsa staining", "type": "functional, organism-based", "conditions": "Human betaherpesvirus 5, isolate E17251S", "in_short": "(§2)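 Cell-associated virus (infected NHDF cells) used as inoculum, at MOI 0.001 to 0.002, mixed with uninfected NHDF (1 × 10⁴ to 3 × 10⁴ cells/well). Compound was added in 2-fold serial dilutions, final 250 to 0.00005 μM, in duplicates. Incubation was 6 to 7 days at 37°C, followed by Giemsa/formalin staining and visual CPE scoring. EC₅₀ is 50% CPE inhibition versus untreated infected control; at least two independent experiments.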"}, "Human betaherpesvirus 5 [3]": {"test_system": "Human betaherpesvirus 5", "experiment": "Antiviral activity against human cytomegalovirus infected in NHDF after 7 days by GFP-based fluorescent reduction assay", "type": "functional, organism-based", "conditions": "Human betaherpesvirus 5, NHDF, 168 h", "in_short": "(§3)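 Fibroblasts of the stated type (1.5 × 10⁴/well) infected with GFP-expressing recombinant AD169 (HCMV-GFP MOI 0.1 or RV-HG MOI 0.2 to 0.5). After adsorption the inoculum was replaced, with 3-fold serial compound dilutions at least in duplicate, and 7 days at 37°C. GFP units were read by CCD camera in PBS. EC₅₀ was derived from GFPU reduction versus untreated infected wells; at least triplicate runs.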"}, "Human betaherpesvirus 5 [4]": {"test_system": "Human betaherpesvirus 5", "experiment": "Antiviral activity against human cytomegalovirus Davis infected in NHDF assessed as inhibition of virus-induced cytopathic effect after 6 to 7 days by giemsa staining", "type": "functional, organism-based", "conditions": "Human betaherpesvirus 5, Davis", "in_short": "as §1"}, "Human betaherpesvirus 5 [5]": {"test_system": "Human betaherpesvirus 5", "experiment": "Antiviral activity against 0.3 MOI human cytomegalovirus AD169 infected in NHDF after 7 days by GFP-based fluorescent reduction assay", "type": "functional, organism-based", "conditions": "Human betaherpesvirus 5, AD169, NHDF, 168 h", "in_short": "(§4)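 NHDF cells (1.5 × 10⁴/well) infected with GFP-expressing HCMV AD169 at the stated MOI (range 0.003 to 1 tested). After adsorption the inoculum was replaced, and compound was added in 3-fold serial dilutions, each at least in duplicate. Cells were incubated 7 days at 37°C, then GFP units were read by CCD camera in PBS. EC₅₀ was taken as the % GFPU reduction versus no-drug control. At least triplicate experiments.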"}, "Human betaherpesvirus 5 [6]": {"test_system": "Human betaherpesvirus 5", "experiment": "Antiviral activity against human cytomegalovirus AD169 infected in NHDF after 7 days by GFP-based fluorescent reduction assay", "type": "functional, organism-based", "conditions": "Human betaherpesvirus 5, AD169, NHDF, 168 h", "in_short": "(§5)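 Incubated 7 days at 37°C, medium swapped for PBS, GFP units read by CCD-camera fluorescence imager. EC50/EC90 from % GFPU reduction versus untreated infected wells by nonlinear regression; at least triplicate experiments.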"}, "Human betaherpesvirus 5 [7]": {"test_system": "Human betaherpesvirus 5", "experiment": "Antiviral activity against human cytomegalovirus AD169 infected in NHDF at 20 uM treated after 33 hrs postinfection measured after 7 days by GFP-based fluorescent reduction assay", "type": "functional, organism-based"}, "Human betaherpesvirus 5 [8]": {"test_system": "Human betaherpesvirus 5", "experiment": "Antiviral activity against human cytomegalovirus AD169 infected in NHDF assessed as inhibition of virus replication at 50 nM measured after 24 to 72 hrs of compound wash by fluorescence assay", "type": "functional, organism-based"}, "Human betaherpesvirus 5 [9]": {"test_system": "Human betaherpesvirus 5", "experiment": "Antiviral activity against human cytomegalovirus AD169 infected in NHDF at 10 times EC50 treated postinfection and measured after 7 days by GFP-based fluorescent reduction assay"}, "Human betaherpesvirus 5 [10]": {"test_system": "Human betaherpesvirus 5", "experiment": "Antiviral activity against human cytomegalovirus RV-HG infected in NHDF after 7 days by GFP-based fluorescent reduction assay", "type": "functional, organism-based", "conditions": "Human betaherpesvirus 5, RV-HG, 168 h", "in_short": "as §5"}, "Human betaherpesvirus 5 [11]": {"test_system": "Human betaherpesvirus 5", "experiment": "Antiviral activity against ganciclovir-resistant human cytomegalovirus isolate 1947R infected in NHDF assessed as inhibition of virus-induced cytopathic effect after 6 to 7 days by giemsa staining", "type": "functional, organism-based", "conditions": "Human betaherpesvirus 5, isolate 1947R", "in_short": "as §2"}, "Human betaherpesvirus 5 [12]": {"test_system": "Human betaherpesvirus 5", "experiment": "Antiviral activity against human cytomegalovirus infected in NHLF after 7 days by GFP-based fluorescent reduction assay", "type": "functional, organism-based", "conditions": "Human betaherpesvirus 5, 168 h", "in_short": "as §3"}, "Human betaherpesvirus 5 [13]": {"test_system": "Human betaherpesvirus 5", "experiment": "Antiviral activity against human cytomegalovirus infected in human HS27 cells after 7 days by GFP-based fluorescent reduction assay", "type": "functional, organism-based", "conditions": "Human betaherpesvirus 5, HS27, 168 h", "in_short": "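GFP reduction assay run in HS27 foreskin fibroblasts instead of NHDF, infected with AD169-GFP; compounds in 3-fold serial dilutions, 7 days at 37°C, GFP units read by camera-based fluorescence detector after PBS exchange. EC50 from % GFPU reduction versus drug-free infected control; at least triplicate experiments.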"}, "Human betaherpesvirus 5 [14]": {"test_system": "Human betaherpesvirus 5", "experiment": "Antiviral activity against 0.003 MOI human cytomegalovirus AD169 infected in NHDF after 7 days by GFP-based fluorescent reduction assay", "type": "functional, organism-based", "conditions": "Human betaherpesvirus 5, AD169, NHDF, 168 h", "in_short": "as §4"}, "Human betaherpesvirus 5 [15]": {"test_system": "Human betaherpesvirus 5", "experiment": "Antiviral activity against human cytomegalovirus AD169 infected in NHDF assessed as inhibition of virus-induced cytopathic effect after 6 to 7 days by giemsa staining", "type": "functional, organism-based", "conditions": "Human betaherpesvirus 5, AD169, NHDF", "in_short": "as §1"}, "Human betaherpesvirus 5 [16]": {"test_system": "Human betaherpesvirus 5", "experiment": "Antiviral activity against 0.1 MOI human cytomegalovirus AD169 infected in NHDF after 7 days by GFP-based fluorescent reduction assay", "type": "functional, organism-based", "conditions": "Human betaherpesvirus 5, AD169, NHDF, 168 h", "in_short": "as §4"}, "[17]": {"test_system": "Human herpesvirus 5 strain AD169", "experiment": "Antiviral activity against ganciclovir-resistant human cytomegalovirus AD169 UL97 M460I infected in NHDF assessed as inhibition of virus-induced cytopathic effect after 6 to 7 days by giemsa staining", "type": "functional, organism-based", "conditions": "Human betaherpesvirus 5, UL97 M460I", "in_short": "as §1"}, "Human betaherpesvirus 5 [18]": {"test_system": "Human betaherpesvirus 5", "experiment": "Antiviral activity against human cytomegalovirus infected in HEL299 cells after 7 days by GFP-based fluorescent reduction assay", "type": "functional, organism-based", "conditions": "Human betaherpesvirus 5, HEL 299, 168 h", "in_short": "as §3"}, "Human betaherpesvirus 5 [19]": {"test_system": "Human betaherpesvirus 5", "experiment": "Antiviral activity against 0.03 MOI human cytomegalovirus AD169 infected in NHDF after 7 days by GFP-based fluorescent reduction assay", "type": "functional, organism-based", "conditions": "Human betaherpesvirus 5, AD169, NHDF, 168 h", "in_short": "as §4"}, "Human betaherpesvirus 5 [20]": {"test_system": "Human betaherpesvirus 5", "experiment": "Antiviral activity against 0.01 MOI human cytomegalovirus AD169 infected in NHDF after 7 days by GFP-based fluorescent reduction assay", "conditions": "Human betaherpesvirus 5, AD169, NHDF, 168 h"}, "Human betaherpesvirus 5 [21]": {"test_system": "Human betaherpesvirus 5", "experiment": "Antiviral activity against human cytomegalovirus AD169 infected in NHDF assessed as inhibition of virus replication at 20 uM after 96 hrs by fluorescence assay", "type": "functional, organism-based"}, "Human betaherpesvirus 5 [22]": {"test_system": "Human betaherpesvirus 5", "experiment": "Antiviral activity against human cytomegalovirus isolate E16415S infected in NHDF assessed as inhibition of virus-induced cytopathic effect after 6 to 7 days by giemsa staining", "type": "functional, organism-based", "conditions": "Human betaherpesvirus 5, isolate E16415S", "in_short": "as §2"}, "Human betaherpesvirus 5 [23]": {"test_system": "Human betaherpesvirus 5", "experiment": "Antiviral activity against 1 MOI human cytomegalovirus AD169 infected in NHDF after 7 days by GFP-based fluorescent reduction assay", "type": "functional, organism-based", "conditions": "Human betaherpesvirus 5, AD169, NHDF, 168 h", "in_short": "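NHDF cells (1.5 × 10⁴/well) infected with GFP-expressing HCMV AD169 at increasing MOI (0.003 to 1); after adsorption inoculum replaced, compound added in serial 3-fold dilutions, at least duplicate. 7 days at 37°C, medium swapped for PBS, GFP units read by CCD camera. EC₅₀ = 50% GFPU reduction versus no-drug virus control by nonlinear regression; at least triplicate experiments.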"}},
  "note": "Activity calls are given as the source filed them. No cut-off for these calls is given here.",
  "data": [
    {"smiles": "Nc1nc2c(ncn2COC(CO)CO)c(=O)[nH]1", "note": "[GANCICLOVIR]", "values": [
      {"measurement": "EC50", "setting": "Human betaherpesvirus 5 [1]", "result": 5, "unit": "µM"},
      {"measurement": "EC50", "setting": "Human betaherpesvirus 5 [2]", "result": 14, "unit": "µM"},
      {"measurement": "EC50", "setting": "Human betaherpesvirus 5 [3]", "result": 1.91, "unit": "µM"},
      {"measurement": "EC50", "setting": "Human betaherpesvirus 5 [4]", "result": 2.7, "unit": "µM"},
      {"measurement": "EC50", "setting": "Human betaherpesvirus 5 [5]", "result": 6.51, "unit": "µM"},
      {"measurement": "EC50", "setting": "Human betaherpesvirus 5 [6]", "result": 1.73, "unit": "µM"},
      {"measurement": "EC90", "setting": "Human betaherpesvirus 5 [6]", "result": 10.7, "unit": "µM"},
      {"measurement": "Activity", "setting": "Human betaherpesvirus 5 [7]", "result": "Active"},
      {"measurement": "Activity", "setting": "Human betaherpesvirus 5 [8]", "result": "Active"},
      {"measurement": "Activity", "setting": "Human betaherpesvirus 5 [9]", "result": "Active"},
      {"measurement": "EC50", "setting": "Human betaherpesvirus 5 [10]", "result": 2.33, "unit": "µM"},
      {"measurement": "EC90", "setting": "Human betaherpesvirus 5 [10]", "result": 18.3, "unit": "µM"},
      {"measurement": "EC50", "setting": "Human betaherpesvirus 5 [11]", "result": 15, "unit": "µM"},
      {"measurement": "EC50", "setting": "Human betaherpesvirus 5 [12]", "result": 2.07, "unit": "µM"},
      {"measurement": "EC50", "setting": "Human betaherpesvirus 5 [13]", "result": 0.32, "unit": "µM"},
      {"measurement": "EC50", "setting": "Human betaherpesvirus 5 [14]", "result": 0.99, "unit": "µM"},
      {"measurement": "EC50", "setting": "Human betaherpesvirus 5 [15]", "result": 4.3, "unit": "µM"},
      {"measurement": "EC50", "setting": "Human betaherpesvirus 5 [16]", "result": 2.21, "unit": "µM"},
      {"measurement": "EC50", "setting": "[17]", "result": 12, "unit": "µM"},
      {"measurement": "EC50", "setting": "Human betaherpesvirus 5 [18]", "result": 2.39, "unit": "µM"},
      {"measurement": "EC50", "setting": "Human betaherpesvirus 5 [19]", "result": 1.74, "unit": "µM"},
      {"measurement": "EC50", "setting": "Human betaherpesvirus 5 [20]", "result": 0.68, "unit": "µM"},
      {"measurement": "Activity", "setting": "Human betaherpesvirus 5 [21]", "result": "Active"},
      {"measurement": "EC50", "setting": "Human betaherpesvirus 5 [22]", "result": 1.1, "unit": "µM"},
      {"measurement": "EC50", "setting": "Human betaherpesvirus 5 [23]", "result": 5.26, "unit": "µM"}
    ]}
  ]
}
